# In ChEMBL document CHEMBL1130379, “3-[2-(Pyrrolidin-1-yl)ethyl]indoles and 3-[3-(piperidin-1-yl)propyl]indoles: agonists for the h5-HT1D receptor with high selectivity over the h5-HT1B subtype” (J Med Chem, 1997):
# Tested on: not listed separately
# Experiment: efficacy relative to 5-HT
# Format: functional
# How it was run: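 Agonist-induced [35S]GTPγS binding in CHO cells stably transfected with human 5-HT1D receptors. Intrinsic efficacy is expressed as percent of the maximal 5-HT response.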
row,Structure (SMILES),Efficacy [%]
1,CNS(=O)(=O)Cc1ccc2[nH]cc(CCN(C)C)c2c1,100

# Tested on: not listed separately
# Experiment: Percent efficacy relative to 5-HT
# Format: functional
# How it was run: (§1)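 Agonist-induced [35S]GTPγS binding was measured in CHO cells stably transfected with human 5-HT1D receptors. The output was EC50 together with intrinsic efficacy, expressed as percent of the maximal 5-HT response.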
row,Structure (SMILES),Efficacy [%]
1,OC[C@H](NC1CCN(CCCc2c[nH]c3ccc(-n4cnnc4)cc23)CC1)c1ccc(F)cc1,104
2,C[C@@H](NC1CCN(CCCc2c[nH]c3ccc(-n4cnnc4)cc23)CC1)c1ccccc1,96
3,c1ccc(CNC2CCN(CCCc3c[nH]c4ccc(-n5cnnc5)cc34)CC2)cc1,76
4,c1ccc(CNC[C@@H]2CCN(CCc3c[nH]c4ccc(-n5cnnc5)cc34)C2)cc1,100
5,CN(Cc1ccccc1)C[C@@H]1CCN(CCc2c[nH]c3ccc(-n4cnnc4)cc23)C1,102
6,"c1ccc(CNCC2CCN(CCc3c[nH]c4ccc(-n5cnnc5)cc34)C2)cc1 (single isomer, unassigned)",102
7,c1ccc(COC[C@@H]2CCN(CCc3c[nH]c4ccc(-n5cnnc5)cc34)C2)cc1,68
8,CN(C)CCc1c[nH]c2ccc(Cn3cncn3)cc12,90
9,c1ccc(CO[C@@H]2CCN(CCc3c[nH]c4ccc(-n5cnnc5)cc34)C2)cc1 (stereo in doubt; 4b) [listing 1 of 2 here],81
10,CN(Cc1ccccc1)C1CCN(CCCc2c[nH]c3ccc(-n4cnnc4)cc23)CC1,94
11,OC[C@H](NC1CCN(CCCc2c[nH]c3ccc(-n4cnnc4)cc23)CC1)c1ccccc1,95
12,c1ccc(CO[C@@H]2CCN(CCc3c[nH]c4ccc(-n5cnnc5)cc34)C2)cc1 (stereo in doubt; 4c) [listing 1 of 2 here],84
13,CN(C)CCc1c[nH]c2ccc(-n3cnnc3)cc12,117
14,CN(Cc1ccccc1)CC1CCN(CCCc2c[nH]c3ccc(-n4cnnc4)cc23)CC1,93
15,c1cc2[nH]cc(CCN3CCCC3)c2cc1-n1cnnc1,120

# Target: T1, 5-hydroxytryptamine receptor 1D (Homo sapiens, UniProt P28221)
# Experiment: Binding affinity by displacement to human cloned 5-hydroxytryptamine 1D receptor in CHO cells by [3H]5-HT displacement.
# Format: cell-based
# How it was run: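 Cloned human 5-HT1D receptors were stably expressed in CHO cells. Compounds displaced [3H]-5-HT, used at the receptor's KD, and IC50 was read from the displacement. Values are the mean of two independent determinations, each run in triplicate.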
# T1 sequence (P28221 whole entry): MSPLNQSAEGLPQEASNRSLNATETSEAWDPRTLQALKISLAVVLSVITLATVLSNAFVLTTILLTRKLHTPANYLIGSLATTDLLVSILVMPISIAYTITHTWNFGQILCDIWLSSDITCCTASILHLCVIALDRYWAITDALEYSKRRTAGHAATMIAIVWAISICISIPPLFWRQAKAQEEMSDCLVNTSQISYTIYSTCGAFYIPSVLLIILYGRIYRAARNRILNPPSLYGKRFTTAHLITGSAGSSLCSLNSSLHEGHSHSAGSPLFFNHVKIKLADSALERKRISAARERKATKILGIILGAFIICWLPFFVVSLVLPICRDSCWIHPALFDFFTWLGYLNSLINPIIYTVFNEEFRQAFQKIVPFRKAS
row,Structure (SMILES),IC50 [nM]
1,O=C(c1ccc(F)cc1)C1CCN(CCn2c(=O)[nH]c3ccccc3c2=O)CC1 [KETANSERIN],260
2,OC[C@H](NC1CCN(CCCc2c[nH]c3ccc(-n4cnnc4)cc23)CC1)c1ccc(F)cc1,0.9
3,C[C@@H](NC1CCN(CCCc2c[nH]c3ccc(-n4cnnc4)cc23)CC1)c1ccccc1,0.35
4,c1ccc(CNC2CCN(CCCc3c[nH]c4ccc(-n5cnnc5)cc34)CC2)cc1,4.8
5,c1ccc(CNC[C@@H]2CCN(CCc3c[nH]c4ccc(-n5cnnc5)cc34)C2)cc1,0.5
6,c1cc2[nH]cc(CCN3CCCCC3)c2cc1-n1cnnc1,200
7,CN(Cc1ccccc1)C[C@@H]1CCN(CCc2c[nH]c3ccc(-n4cnnc4)cc23)C1,0.7
8,"c1ccc(CNCC2CCN(CCc3c[nH]c4ccc(-n5cnnc5)cc34)C2)cc1 (single isomer, unassigned)",1.6
9,c1ccc(COC[C@@H]2CCN(CCc3c[nH]c4ccc(-n5cnnc5)cc34)C2)cc1,2.3
10,c1ccc(CO[C@@H]2CCN(CCc3c[nH]c4ccc(-n5cnnc5)cc34)C2)cc1 (stereo in doubt; 4b) [listing 2 of 2 here],6.3
11,CN(Cc1ccccc1)[C@@H]1CCN(CCc2c[nH]c3ccc(-n4cnnc4)cc23)C1,38
12,CN(Cc1ccccc1)C1CCN(CCCc2c[nH]c3ccc(-n4cnnc4)cc23)CC1,2.2
13,OC[C@H](NC1CCN(CCCc2c[nH]c3ccc(-n4cnnc4)cc23)CC1)c1ccccc1,1.3
14,CN(C)CCc1c[nH]c2ccc(-n3cnnc3)cc12,0.3
15,c1cc2[nH]cc(CCCN3CCCCC3)c2cc1-n1cnnc1,24
16,CN(Cc1ccccc1)CC1CCN(CCCc2c[nH]c3ccc(-n4cnnc4)cc23)CC1,0.95
17,c1cc2[nH]cc(CCN3CCCC3)c2cc1-n1cnnc1,3.4
18,c1ccc(CO[C@@H]2CCN(CCc3c[nH]c4ccc(-n5cnnc5)cc34)C2)cc1 (stereo in doubt; 4c) [listing 2 of 2 here],23

# Target: 5-hydroxytryptamine receptor 1B (Homo sapiens, UniProt P28222)
# Experiment: Binding affinity to human cloned 5-hydroxytryptamine 1B receptor in CHO cells by [3H]5-HT binding displacement.
# Format: cell-based
# 5-hydroxytryptamine receptor 1B, sequence (P28222 whole entry): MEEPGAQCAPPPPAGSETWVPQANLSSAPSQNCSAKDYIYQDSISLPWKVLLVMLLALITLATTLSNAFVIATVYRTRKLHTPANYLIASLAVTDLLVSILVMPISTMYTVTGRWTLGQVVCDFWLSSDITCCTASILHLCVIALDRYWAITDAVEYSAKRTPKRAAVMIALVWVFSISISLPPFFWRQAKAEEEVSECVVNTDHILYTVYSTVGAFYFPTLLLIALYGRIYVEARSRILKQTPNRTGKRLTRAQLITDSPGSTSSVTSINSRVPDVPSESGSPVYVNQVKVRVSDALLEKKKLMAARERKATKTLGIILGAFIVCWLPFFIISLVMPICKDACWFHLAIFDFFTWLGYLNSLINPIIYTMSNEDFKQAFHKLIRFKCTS
row,Structure (SMILES),IC50 [nM]
1,O=C(c1ccc(F)cc1)C1CCN(CCn2c(=O)[nH]c3ccccc3c2=O)CC1 [KETANSERIN],6500
2,OC[C@H](NC1CCN(CCCc2c[nH]c3ccc(-n4cnnc4)cc23)CC1)c1ccc(F)cc1,185
3,C[C@@H](NC1CCN(CCCc2c[nH]c3ccc(-n4cnnc4)cc23)CC1)c1ccccc1,35
4,c1ccc(CNC2CCN(CCCc3c[nH]c4ccc(-n5cnnc5)cc34)CC2)cc1,125
5,c1ccc(CNC[C@@H]2CCN(CCc3c[nH]c4ccc(-n5cnnc5)cc34)C2)cc1,47
6,c1cc2[nH]cc(CCN3CCCCC3)c2cc1-n1cnnc1,568
7,CN(Cc1ccccc1)C[C@@H]1CCN(CCc2c[nH]c3ccc(-n4cnnc4)cc23)C1,33
8,"c1ccc(CNCC2CCN(CCc3c[nH]c4ccc(-n5cnnc5)cc34)C2)cc1 (single isomer, unassigned)",50
9,c1ccc(COC[C@@H]2CCN(CCc3c[nH]c4ccc(-n5cnnc5)cc34)C2)cc1,88
10,c1ccc(CO[C@@H]2CCN(CCc3c[nH]c4ccc(-n5cnnc5)cc34)C2)cc1 (stereo in doubt; 4b) [listing 2 of 2 here],146
11,CN(Cc1ccccc1)[C@@H]1CCN(CCc2c[nH]c3ccc(-n4cnnc4)cc23)C1,210
12,CN(Cc1ccccc1)C1CCN(CCCc2c[nH]c3ccc(-n4cnnc4)cc23)CC1,145
13,OC[C@H](NC1CCN(CCCc2c[nH]c3ccc(-n4cnnc4)cc23)CC1)c1ccccc1,114
14,CN(C)CCc1c[nH]c2ccc(-n3cnnc3)cc12,1.4
15,c1cc2[nH]cc(CCCN3CCCCC3)c2cc1-n1cnnc1,15
16,CN(Cc1ccccc1)CC1CCN(CCCc2c[nH]c3ccc(-n4cnnc4)cc23)CC1,28
17,c1cc2[nH]cc(CCN3CCCC3)c2cc1-n1cnnc1,30.2
18,c1ccc(CO[C@@H]2CCN(CCc3c[nH]c4ccc(-n5cnnc5)cc34)C2)cc1 (stereo in doubt; 4c) [listing 2 of 2 here],280

# Target: T1, 5-hydroxytryptamine receptor 1D
# Experiment: Measurement of agonist induced [35S]GTP-gamma-S, binding in CHO cells stably transfected with 5-hydroxytryptamine 1D receptor.
# Format: functional, cell-based
# How it was run: as §1
row,Structure (SMILES),EC50 [nM]
1,OC[C@H](NC1CCN(CCCc2c[nH]c3ccc(-n4cnnc4)cc23)CC1)c1ccc(F)cc1,1.1
2,C[C@@H](NC1CCN(CCCc2c[nH]c3ccc(-n4cnnc4)cc23)CC1)c1ccccc1,1.5
3,c1ccc(CNC2CCN(CCCc3c[nH]c4ccc(-n5cnnc5)cc34)CC2)cc1,8
4,c1ccc(CNC[C@@H]2CCN(CCc3c[nH]c4ccc(-n5cnnc5)cc34)C2)cc1,0.93
5,CN(Cc1ccccc1)C[C@@H]1CCN(CCc2c[nH]c3ccc(-n4cnnc4)cc23)C1,1.6
6,"c1ccc(CNCC2CCN(CCc3c[nH]c4ccc(-n5cnnc5)cc34)C2)cc1 (single isomer, unassigned)",4.1
7,c1ccc(COC[C@@H]2CCN(CCc3c[nH]c4ccc(-n5cnnc5)cc34)C2)cc1,2.1
8,c1ccc(CO[C@@H]2CCN(CCc3c[nH]c4ccc(-n5cnnc5)cc34)C2)cc1 (stereo in doubt; 4b) [listing 2 of 2 here],15
9,CN(Cc1ccccc1)C1CCN(CCCc2c[nH]c3ccc(-n4cnnc4)cc23)CC1,1.6
10,OC[C@H](NC1CCN(CCCc2c[nH]c3ccc(-n4cnnc4)cc23)CC1)c1ccccc1,1.8
11,CN(C)CCc1c[nH]c2ccc(-n3cnnc3)cc12,0.45
12,CN(Cc1ccccc1)CC1CCN(CCCc2c[nH]c3ccc(-n4cnnc4)cc23)CC1,0.9
13,c1cc2[nH]cc(CCN3CCCC3)c2cc1-n1cnnc1,2.6
14,c1ccc(CO[C@@H]2CCN(CCc3c[nH]c4ccc(-n5cnnc5)cc34)C2)cc1 (stereo in doubt; 4c) [listing 2 of 2 here],33

# Target: Serotonin 1 receptors; 5-HT1B & 5-HT1D (Homo sapiens) (UniProt P28222+P28221)
# Experiment: Binding selectivity for 5-HT 1D/1B receptors
# Format: protein assay
row,Structure (SMILES),Selectivity ratio
1,O=C(c1ccc(F)cc1)C1CCN(CCn2c(=O)[nH]c3ccccc3c2=O)CC1 [KETANSERIN],25
2,OC[C@H](NC1CCN(CCCc2c[nH]c3ccc(-n4cnnc4)cc23)CC1)c1ccc(F)cc1,206
3,C[C@@H](NC1CCN(CCCc2c[nH]c3ccc(-n4cnnc4)cc23)CC1)c1ccccc1,100
4,c1ccc(CNC2CCN(CCCc3c[nH]c4ccc(-n5cnnc5)cc34)CC2)cc1,26
5,c1ccc(CNC[C@@H]2CCN(CCc3c[nH]c4ccc(-n5cnnc5)cc34)C2)cc1,94
6,c1cc2[nH]cc(CCN3CCCCC3)c2cc1-n1cnnc1,3
7,CN(Cc1ccccc1)C[C@@H]1CCN(CCc2c[nH]c3ccc(-n4cnnc4)cc23)C1,47
8,"c1ccc(CNCC2CCN(CCc3c[nH]c4ccc(-n5cnnc5)cc34)C2)cc1 (single isomer, unassigned)",31
9,c1ccc(COC[C@@H]2CCN(CCc3c[nH]c4ccc(-n5cnnc5)cc34)C2)cc1,38
10,CN(Cc1ccccc1)[C@@H]1CCN(CCc2c[nH]c3ccc(-n4cnnc4)cc23)C1,5.5
11,c1ccc(CO[C@@H]2CCN(CCc3c[nH]c4ccc(-n5cnnc5)cc34)C2)cc1 (stereo in doubt; 4b) [listing 1 of 2 here],23
12,CN(Cc1ccccc1)C1CCN(CCCc2c[nH]c3ccc(-n4cnnc4)cc23)CC1,66
13,OC[C@H](NC1CCN(CCCc2c[nH]c3ccc(-n4cnnc4)cc23)CC1)c1ccccc1,88
14,c1ccc(CO[C@@H]2CCN(CCc3c[nH]c4ccc(-n5cnnc5)cc34)C2)cc1 (stereo in doubt; 4c) [listing 1 of 2 here],12
15,CN(C)CCc1c[nH]c2ccc(-n3cnnc3)cc12,4.7
16,c1cc2[nH]cc(CCCN3CCCCC3)c2cc1-n1cnnc1,0.6
17,CN(Cc1ccccc1)CC1CCN(CCCc2c[nH]c3ccc(-n4cnnc4)cc23)CC1,29
18,c1cc2[nH]cc(CCN3CCCC3)c2cc1-n1cnnc1,9
